Source: ChEMBL document CHEMBL1949496, “Synthesis of [¹⁸F]-labeled (2-(2-fluoroethoxy)ethyl)triphenylphosphonium cation as a potential agent for myocardial imaging using positron emission tomography” (Bioorg Med Chem Lett, 2012)

Key:
[1] = Drug uptake in Sprague-Dawley rat myocardium at 37 MBq, iv up to 1 hr by micro PET analysis; format: ADME, organism-based; conditions: in vivo
Outline: (§1)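 Rats received the tracer intravenously and were imaged by micro-PET in coronal view at 0.5 h and 1.0 h after injection.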

Liver = assay: Biodistribution in BALB/c mouse liver at 7.4 MBq, iv after 120 mins by gamma counting; format: ADME, organism-based; conditions: in vivo, 2 h
Outline: (§2)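 Tracer given intravenously to BALB/c mice; animals sampled at 10, 30, 60 and 120 min after injection. Organ radioactivity expressed as percentage of injected dose per gram of tissue (% ID/g), n = 12.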

Nucleic Acid [2] = assay: Ratio of drug uptake in rat H9c2 cells to mouse NIH3T3 cells after 0.5 to 2 hrs by gamma counting; format: ADME, cell-based
Nucleic Acid [3] = assay: Ratio of drug level in BALB/c mouse heart to lung at 7.4 MBq, iv after 60 mins by gamma counter; format: ADME, organism-based; conditions: in vivo, 1 h
Outline: (§3)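 Normal BALB/c mice were given the 18F tracer by i.v. injection. Tissues were sampled at 10, 30, 60 and 120 min. Activity is expressed as % injected dose per gram of tissue (n = 12), and organ ratios were taken from these values.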

Intestine [4] = assay: Biodistribution in BALB/c mouse intestine at 7.4 MBq, iv after 30 mins by gamma counting; format: ADME, organism-based; conditions: in vivo, 0.5 h; outline: as §2
Heart [5] = assay: Drug uptake in Sprague-Dawley rat heart at 37 MBq, iv after 1 hr by micro PET analysis; format: ADME, organism-based; conditions: in vivo; outline: as §1
Nucleic Acid [6] = assay: Ratio of drug level in BALB/c mouse heart to lung at 7.4 MBq, iv after 30 mins by gamma counter; format: ADME, organism-based; conditions: in vivo, 0.5 h; outline: as §3
Blood [7] = assay: Biodistribution in BALB/c mouse blood at 7.4 MBq, iv after 120 mins by gamma counting; format: ADME, organism-based; conditions: in vivo, 2 h; outline: as §2
Stomach [8] = assay: Biodistribution in BALB/c mouse stomach at 7.4 MBq, iv after 30 mins by gamma counting; format: ADME, organism-based; conditions: in vivo, 0.5 h; outline: as §2
Spleen [9] = assay: Biodistribution in BALB/c mouse spleen at 7.4 MBq, iv after 60 mins by gamma counting; format: ADME, organism-based; conditions: in vivo, 1 h; outline: as §2
Spleen [10] = assay: Biodistribution in BALB/c mouse spleen at 7.4 MBq, iv after 30 mins by gamma counting; format: ADME, organism-based; conditions: in vivo, 0.5 h; outline: as §2
Blood [11] = assay: Biodistribution in BALB/c mouse blood at 7.4 MBq, iv after 10 mins by gamma counting; format: ADME, organism-based; conditions: in vivo; outline: as §2
Muscle tissue [12] = assay: Biodistribution in BALB/c mouse normal muscle at 7.4 MBq, iv after 30 mins by gamma counting; format: ADME, organism-based; conditions: in vivo, 0.5 h; outline: as §2
Pancreas = assay: Biodistribution in BALB/c mouse pancreas at 7.4 MBq, iv after 60 mins by gamma counting; format: ADME, organism-based; conditions: in vivo, 1 h; outline: as §2
Nucleic Acid [13] = assay: Ratio of drug level in BALB/c mouse heart to lung at 7.4 MBq, iv after 10 mins by gamma counter; format: ADME, organism-based; conditions: in vivo; outline: as §3
[14] = Octanol-NaCl aqueous solution partition coefficient, log P of the compound after 20 mins by gamma counting; format: physicochemical
Heart [15] = assay: Drug uptake in Sprague-Dawley rat heart at 37 MBq, iv after 0.5 hrs by micro PET analysis; format: ADME, organism-based; conditions: in vivo; outline: as §1
Spleen [16] = assay: Biodistribution in BALB/c mouse spleen at 7.4 MBq, iv after 10 mins by gamma counting; format: ADME, organism-based; conditions: in vivo; outline: as §2
Nucleic Acid [17] = assay: Ratio of drug level in BALB/c mouse heart to liver at 7.4 MBq, iv after 10 mins by gamma counter; format: ADME, organism-based; conditions: in vivo; outline: as §3
H9c2 [18] = assay: Cellular uptake in rat H9c2 cells after 0.5 hrs by gamma counting; format: ADME, cell-based; conditions: h9c2, 0.5 h
Outline: (§4)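 Radiotracer incubated with H9c2 cells at 37 °C for 0.5, 1 or 2 h. Uptake expressed as percentage of applied radioactivity; means ± SD of three measurements.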

Nucleic Acid [19] = assay: Ratio of drug level in BALB/c mouse heart to lung at 7.4 MBq, iv after 120 mins by gamma counter; format: ADME, organism-based; conditions: in vivo, 2 h; outline: as §3
Intestine [20] = assay: Biodistribution in BALB/c mouse intestine at 7.4 MBq, iv after 10 mins by gamma counting; format: ADME, organism-based; conditions: in vivo; outline: as §2
H9c2 [21] = assay: Cellular uptake in rat H9c2 cells after 2 hrs by gamma counting; format: ADME, cell-based; conditions: h9c2, 2 h; outline: as §4
Kidney [22] = assay: Biodistribution in BALB/c mouse kidney at 7.4 MBq, iv after 60 mins by gamma counting; format: ADME, organism-based; conditions: in vivo, 1 h; outline: as §2
[23] = Metabolic stability in human serum assessed as compound remaining at 0.37 MBq after 4 hrs by TLC analysis; format: ADME, cell-free; conditions: read-out: Stability
Outline: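 Analysed on ITLC-sg strips developed in methylene chloride:methanol (9:2 v/v), and the strips were scanned on an automatic TLC scanner.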

Stomach [24] = assay: Biodistribution in BALB/c mouse stomach at 7.4 MBq, iv after 10 mins by gamma counting; format: ADME, organism-based; conditions: in vivo; outline: as §2
Muscle tissue [25] = assay: Biodistribution in BALB/c mouse normal muscle at 7.4 MBq, iv after 10 mins by gamma counting; format: ADME, organism-based; conditions: in vivo; outline: as §2
Heart [26] = assay: Biodistribution in BALB/c mouse heart at 7.4 MBq, iv after 30 mins by gamma counting; format: ADME, organism-based; conditions: in vivo, 0.5 h; outline: as §2
Intestine [27] = assay: Biodistribution in BALB/c mouse intestine at 7.4 MBq, iv after 120 mins by gamma counting; format: ADME, organism-based; conditions: in vivo, 2 h; outline: as §2
Stomach [28] = assay: Biodistribution in BALB/c mouse stomach at 7.4 MBq, iv after 60 mins by gamma counting; format: ADME, organism-based; conditions: in vivo, 1 h; outline: as §2
Kidney [29] = assay: Biodistribution in BALB/c mouse kidney at 7.4 MBq, iv after 120 mins by gamma counting; format: ADME, organism-based; conditions: in vivo, 2 h; outline: as §2

In the case of `[18F]CCOCC[P+](c1ccccc1)(c1ccccc1)c1ccccc1`, the Drug uptake [1] is reported as “Active”, the Drug uptake (Liver) is reported as 1.33 % ID/g and the Ratio (Nucleic Acid [2]) is reported as 2. The Ratio (Nucleic Acid [3]) was 5.05, the Drug uptake (Intestine [4]) was 8.52 % ID/g and the Drug uptake (Heart [5]) was “Active”. The Ratio (Nucleic Acid [6]) was 3.71, the Drug uptake (Blood [7]) was 0.24 % ID/g and the Drug uptake (Stomach [8]) was 3.98 % ID/g. For the same compound, the Drug uptake (Spleen [9]) was 1.95 % ID/g, the Drug uptake (Spleen [10]) was 2.81 % ID/g and the Drug uptake (Blood [11]) was 0.64 % ID/g. The Drug uptake (Muscle tissue [12]) was 5.27 % ID/g, the Drug uptake (Pancreas) was 7.35 % ID/g and the Ratio (Nucleic Acid [13]) was 4.58. For the same compound, the logP at 20 min [14] was 0.89, the Drug uptake (Heart [15]) was “Active” and the Drug uptake (Spleen [16]) was 3.35 % ID/g. For the same compound, the Ratio (Nucleic Acid [17]) was 11.08, the Drug uptake (H9c2 [18]) was 0.47% and the Ratio (Nucleic Acid [19]) was 4.36. The Drug uptake (Intestine [20]) was 9.14 % ID/g, the Drug uptake (H9c2 [21]) was 0.68% and the Drug uptake (Kidney [22]) was 16.86 % ID/g. The remaining at 4 h, 0.37 MBq [23] was > 95%, the Drug uptake (Stomach [24]) was 3.75 % ID/g and the Drug uptake (Muscle tissue [25]) was 6.46 % ID/g. For the same compound, the Drug uptake (Heart [26]) was 19.33 % ID/g, the Drug uptake (Intestine [27]) was 2.66 % ID/g and the Drug uptake (Stomach [28]) was 4.72 % ID/g. It also gave a Drug uptake (Kidney [29]) of 9.28 % ID/g.
